For orientation: inhibition means the change of the read-out against control, counted positive when it falls. The term residual activity denotes what remains of the control signal, in per cent. Low readings indicate little activity left, high ones much activity left.

In experiment [1] the target is Wee1-like protein kinase 2 (Homo sapiens) (UniProt P0C1S8). Nature of the experiment: Inhibition of WEE2 (unknown origin) at 1 uM by Ambit Kinomescan binding assay relative to control.
Experiment [2] has as its target Mitogen-activated protein kinase kinase kinase 11 (Homo sapiens) (UniProt Q16584). The experiment is described as follows: Inhibition of MLK3 (unknown origin) at 1 uM by Ambit Kinomescan binding assay relative to control.
Experiment [3] relates to Mast/stem cell growth factor receptor Kit (Homo sapiens), P10721 [V559D,T670I]. The experiment is described as follows: Inhibition of KIT V559D/T670I mutant (unknown origin) at 1 uM by Ambit Kinomescan binding assay relative to control; values are per cent of control.
For experiment [4], the target named is Myosin-IIIa (Homo sapiens) (UniProt Q8NEV4). Nature of the experiment: Inhibition of MYO3A (unknown origin) at 1 uM by Ambit Kinomescan binding assay relative to control. An outline of the steps:
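In vitro ATP-site competition binding assay against a panel of over 420 kinases (KinomeScan), with compound tested at 10 or 1 μM.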

Experiment [5] addresses Macrophage-stimulating protein receptor (Homo sapiens) (UniProt Q04912). Nature of the experiment: Inhibition of MST1R (unknown origin) at 1 uM by Ambit Kinomescan binding assay relative to control.
For experiment [6], the target named is Serine/threonine-protein kinase 4 (Homo sapiens) (UniProt Q13043). Nature of the experiment: Inhibition of MST1 Lys1 labeling site harbouring ETGQIVAIKQVPVESDLQEIIK in human A-375 cells at 5 uM by KiNativ Profiling analysis relative to control.
Experiment [7] has as its target RAF proto-oncogene serine/threonine-protein kinase (Homo sapiens, UniProt P04049). Nature of the experiment: Inhibition of RAF1 Lys2 labeling site in human A-375 cells at 5 uM by KiNativ Profiling analysis relative to control. Format: cell-based.
Experiment [8] addresses Phosphatidylinositol 4,5-bisphosphate 3-kinase catalytic subunit beta isoform (Homo sapiens) (UniProt P42338). Nature of the experiment: Inhibition of PIK3CB (unknown origin) at 10 uM by Ambit Kinomescan binding assay.
Experiment [9] has as its target Serine/threonine-protein kinase 17B (Homo sapiens) (UniProt O94768). The experiment is described as follows: Inhibition of DRAK2 (unknown origin) at 10 uM by Ambit Kinomescan binding assay.
In experiment [10] the target is Serine/threonine-protein kinase PAK 5 (Homo sapiens) (UniProt Q9P286). The experiment is described as follows: Inhibition of PAK7 (unknown origin) at 10 uM by Ambit Kinomescan binding assay.
Experiment [11] concerns the target Testis-specific serine/threonine-protein kinase 1 (Homo sapiens) (UniProt Q9BXA7). The experiment is described as follows: Inhibition of TSSK1B (unknown origin) at 10 uM by Ambit Kinomescan binding assay.
Experiment [12] has as its target Serine/threonine-protein kinase 26 (Homo sapiens) (UniProt Q9P289). The experiment is described as follows: Inhibition of MST4 ATP labeling site in human Huh-7 cells at 10 uM by KiNativ Profiling analysis relative to control. In kind it is cell-based.
The target in experiment [13] is Serine/threonine-protein kinase RIO1 (Homo sapiens) (UniProt Q9BRS2). Nature of the experiment: Inhibition of RIOK1 (unknown origin) at 10 uM by Ambit Kinomescan binding assay.
For experiment [14], the target named is T1, Eukaryotic translation initiation factor 2-alpha kinase 3 (Homo sapiens) (UniProt Q9NZJ5).
T1 sequence (whole entry): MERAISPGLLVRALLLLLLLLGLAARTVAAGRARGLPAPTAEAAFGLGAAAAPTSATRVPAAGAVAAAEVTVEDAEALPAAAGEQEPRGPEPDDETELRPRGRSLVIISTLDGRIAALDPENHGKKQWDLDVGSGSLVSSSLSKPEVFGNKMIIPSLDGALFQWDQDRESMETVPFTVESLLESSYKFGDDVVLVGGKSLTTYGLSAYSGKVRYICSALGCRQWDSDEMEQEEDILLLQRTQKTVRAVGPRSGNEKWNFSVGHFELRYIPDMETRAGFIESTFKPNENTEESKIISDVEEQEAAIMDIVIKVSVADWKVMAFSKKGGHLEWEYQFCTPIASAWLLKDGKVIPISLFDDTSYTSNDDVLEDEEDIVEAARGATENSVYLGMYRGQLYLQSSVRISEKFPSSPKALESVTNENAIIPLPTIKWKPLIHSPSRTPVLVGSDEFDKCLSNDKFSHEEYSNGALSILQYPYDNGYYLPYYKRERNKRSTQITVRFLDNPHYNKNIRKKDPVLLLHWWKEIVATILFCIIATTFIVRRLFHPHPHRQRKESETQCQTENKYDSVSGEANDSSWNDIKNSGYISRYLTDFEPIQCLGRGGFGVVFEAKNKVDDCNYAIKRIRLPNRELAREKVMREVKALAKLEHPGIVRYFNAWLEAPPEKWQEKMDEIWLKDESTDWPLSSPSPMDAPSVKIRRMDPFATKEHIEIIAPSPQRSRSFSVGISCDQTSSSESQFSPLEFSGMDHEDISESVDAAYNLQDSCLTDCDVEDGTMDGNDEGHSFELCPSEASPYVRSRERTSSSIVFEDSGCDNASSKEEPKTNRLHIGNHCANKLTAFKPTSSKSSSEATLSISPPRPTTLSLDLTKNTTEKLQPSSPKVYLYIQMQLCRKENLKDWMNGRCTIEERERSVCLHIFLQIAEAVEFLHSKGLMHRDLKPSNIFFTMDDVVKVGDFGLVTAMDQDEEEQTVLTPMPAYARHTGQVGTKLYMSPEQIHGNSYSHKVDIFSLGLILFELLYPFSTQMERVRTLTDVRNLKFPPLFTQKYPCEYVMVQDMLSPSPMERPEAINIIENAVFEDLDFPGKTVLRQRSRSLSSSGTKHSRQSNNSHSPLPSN
Nature of the experiment: Inhibition of PEK K2 labeling site in human Huh-7 cells at 1 uM by KiNativ Profiling analysis relative to control. In kind it is cell-based.

Experiment [15] concerns the target Casein kinase I isoform delta (Homo sapiens) (UniProt P48730). Nature of the experiment: Inhibition of CK1delta Lys2 labeling site in human Huh-7 cell lysate at 1 uM by KiNativ Profiling analysis relative to control. In kind it is subcellular.

Each structure is given as a SMILES string. Active and inactive are the calls of the source. The rule behind the calls is not given here.

Serine/threonine-protein kinase 17B (Homo sapiens), sequence (O94768 whole entry): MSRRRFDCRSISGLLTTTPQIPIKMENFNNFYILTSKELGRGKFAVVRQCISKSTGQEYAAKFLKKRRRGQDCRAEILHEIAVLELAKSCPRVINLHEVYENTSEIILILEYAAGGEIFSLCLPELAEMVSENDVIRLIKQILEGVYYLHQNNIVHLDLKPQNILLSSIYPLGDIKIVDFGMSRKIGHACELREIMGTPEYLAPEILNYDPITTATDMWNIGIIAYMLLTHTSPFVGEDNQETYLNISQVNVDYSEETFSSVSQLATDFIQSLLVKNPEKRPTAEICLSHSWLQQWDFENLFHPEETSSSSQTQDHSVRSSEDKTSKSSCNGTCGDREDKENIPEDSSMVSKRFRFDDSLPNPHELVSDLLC
Wee1-like protein kinase 2 (Homo sapiens), sequence (P0C1S8 whole entry, looked up): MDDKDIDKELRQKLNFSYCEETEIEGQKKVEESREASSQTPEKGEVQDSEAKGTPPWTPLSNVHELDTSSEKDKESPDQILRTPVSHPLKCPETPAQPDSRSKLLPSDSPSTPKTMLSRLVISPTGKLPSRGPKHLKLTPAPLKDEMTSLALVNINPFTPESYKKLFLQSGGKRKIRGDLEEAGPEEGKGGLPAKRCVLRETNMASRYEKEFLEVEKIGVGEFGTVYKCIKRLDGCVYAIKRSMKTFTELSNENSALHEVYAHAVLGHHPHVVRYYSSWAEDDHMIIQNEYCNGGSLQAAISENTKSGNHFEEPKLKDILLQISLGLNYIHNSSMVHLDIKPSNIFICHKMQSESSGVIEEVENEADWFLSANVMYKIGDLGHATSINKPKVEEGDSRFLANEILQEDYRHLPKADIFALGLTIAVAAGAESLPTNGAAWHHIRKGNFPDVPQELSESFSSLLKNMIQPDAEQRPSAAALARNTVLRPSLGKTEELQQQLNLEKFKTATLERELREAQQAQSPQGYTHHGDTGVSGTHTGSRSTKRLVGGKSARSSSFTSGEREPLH
Casein kinase I isoform delta (Homo sapiens), sequence (P48730 whole entry, looked up, canonical isoform): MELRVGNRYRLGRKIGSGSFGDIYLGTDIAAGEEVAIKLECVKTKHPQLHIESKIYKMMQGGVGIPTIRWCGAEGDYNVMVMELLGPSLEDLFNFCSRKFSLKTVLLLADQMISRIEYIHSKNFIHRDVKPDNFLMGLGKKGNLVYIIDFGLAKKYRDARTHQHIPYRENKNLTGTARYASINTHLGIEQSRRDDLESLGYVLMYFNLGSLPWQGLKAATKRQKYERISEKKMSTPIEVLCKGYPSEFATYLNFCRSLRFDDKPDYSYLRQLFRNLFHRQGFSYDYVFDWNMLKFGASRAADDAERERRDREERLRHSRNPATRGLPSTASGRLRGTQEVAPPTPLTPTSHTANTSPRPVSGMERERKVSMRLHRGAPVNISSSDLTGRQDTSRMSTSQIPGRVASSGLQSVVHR
Mast/stem cell growth factor receptor Kit (Homo sapiens), P10721 [V559D,T670I], sequence (P10721 whole entry V559D/T670I): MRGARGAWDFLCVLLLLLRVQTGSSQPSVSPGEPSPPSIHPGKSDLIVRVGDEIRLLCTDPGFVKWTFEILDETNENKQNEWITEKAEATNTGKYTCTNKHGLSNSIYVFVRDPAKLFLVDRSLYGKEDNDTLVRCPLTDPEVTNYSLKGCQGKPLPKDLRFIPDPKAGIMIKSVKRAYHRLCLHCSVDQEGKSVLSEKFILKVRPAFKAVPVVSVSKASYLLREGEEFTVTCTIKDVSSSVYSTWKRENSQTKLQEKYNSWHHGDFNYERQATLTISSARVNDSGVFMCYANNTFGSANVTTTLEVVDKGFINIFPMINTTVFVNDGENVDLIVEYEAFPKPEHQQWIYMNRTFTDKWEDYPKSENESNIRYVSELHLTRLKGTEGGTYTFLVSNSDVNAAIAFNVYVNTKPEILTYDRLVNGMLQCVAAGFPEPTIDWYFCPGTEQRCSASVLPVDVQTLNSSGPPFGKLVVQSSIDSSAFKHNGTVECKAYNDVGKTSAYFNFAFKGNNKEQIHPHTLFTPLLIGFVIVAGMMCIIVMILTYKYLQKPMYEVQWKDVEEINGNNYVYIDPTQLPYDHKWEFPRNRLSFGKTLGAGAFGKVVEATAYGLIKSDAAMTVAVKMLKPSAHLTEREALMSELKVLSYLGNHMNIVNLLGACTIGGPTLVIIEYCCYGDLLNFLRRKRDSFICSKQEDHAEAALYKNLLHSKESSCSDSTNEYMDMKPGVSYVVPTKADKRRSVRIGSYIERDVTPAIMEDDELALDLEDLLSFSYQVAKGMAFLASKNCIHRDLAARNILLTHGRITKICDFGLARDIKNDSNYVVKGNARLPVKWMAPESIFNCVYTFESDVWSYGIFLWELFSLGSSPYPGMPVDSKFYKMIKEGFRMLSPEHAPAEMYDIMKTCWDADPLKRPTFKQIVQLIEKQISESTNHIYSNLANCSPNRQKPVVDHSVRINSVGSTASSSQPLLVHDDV
Testis-specific serine/threonine-protein kinase 1 (Homo sapiens), sequence (Q9BXA7 whole entry): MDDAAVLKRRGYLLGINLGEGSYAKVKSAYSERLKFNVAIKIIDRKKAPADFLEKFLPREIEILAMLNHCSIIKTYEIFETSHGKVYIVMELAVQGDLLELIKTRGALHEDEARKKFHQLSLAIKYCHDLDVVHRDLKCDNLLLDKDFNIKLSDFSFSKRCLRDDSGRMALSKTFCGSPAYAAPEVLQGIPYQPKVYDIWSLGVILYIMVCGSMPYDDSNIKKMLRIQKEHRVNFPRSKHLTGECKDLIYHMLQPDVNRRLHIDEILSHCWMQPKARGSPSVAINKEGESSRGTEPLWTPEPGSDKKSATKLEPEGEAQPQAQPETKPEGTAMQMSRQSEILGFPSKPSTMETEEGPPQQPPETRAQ
Serine/threonine-protein kinase PAK 5 (Homo sapiens), sequence (Q9P286 whole entry, looked up): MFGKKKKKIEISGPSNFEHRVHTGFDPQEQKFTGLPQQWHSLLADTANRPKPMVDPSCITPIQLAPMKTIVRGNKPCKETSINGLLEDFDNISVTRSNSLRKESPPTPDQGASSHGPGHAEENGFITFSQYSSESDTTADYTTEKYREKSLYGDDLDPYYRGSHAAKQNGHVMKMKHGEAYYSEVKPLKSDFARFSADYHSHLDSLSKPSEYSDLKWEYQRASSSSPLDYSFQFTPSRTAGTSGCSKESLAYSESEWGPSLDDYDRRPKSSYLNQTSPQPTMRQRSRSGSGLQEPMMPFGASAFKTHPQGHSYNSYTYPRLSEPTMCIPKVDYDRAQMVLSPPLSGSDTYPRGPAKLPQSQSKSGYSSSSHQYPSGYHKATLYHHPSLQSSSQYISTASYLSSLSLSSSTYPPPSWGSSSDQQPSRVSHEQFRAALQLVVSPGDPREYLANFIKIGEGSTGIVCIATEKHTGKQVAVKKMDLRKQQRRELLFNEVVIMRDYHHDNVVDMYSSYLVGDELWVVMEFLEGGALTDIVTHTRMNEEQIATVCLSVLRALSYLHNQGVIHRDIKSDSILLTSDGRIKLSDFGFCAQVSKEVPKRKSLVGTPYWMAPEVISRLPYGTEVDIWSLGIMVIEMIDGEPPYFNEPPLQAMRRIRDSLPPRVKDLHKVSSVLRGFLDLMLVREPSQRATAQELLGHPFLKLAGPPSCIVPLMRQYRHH
RAF proto-oncogene serine/threonine-protein kinase, sequence (P04049 whole entry, canonical isoform): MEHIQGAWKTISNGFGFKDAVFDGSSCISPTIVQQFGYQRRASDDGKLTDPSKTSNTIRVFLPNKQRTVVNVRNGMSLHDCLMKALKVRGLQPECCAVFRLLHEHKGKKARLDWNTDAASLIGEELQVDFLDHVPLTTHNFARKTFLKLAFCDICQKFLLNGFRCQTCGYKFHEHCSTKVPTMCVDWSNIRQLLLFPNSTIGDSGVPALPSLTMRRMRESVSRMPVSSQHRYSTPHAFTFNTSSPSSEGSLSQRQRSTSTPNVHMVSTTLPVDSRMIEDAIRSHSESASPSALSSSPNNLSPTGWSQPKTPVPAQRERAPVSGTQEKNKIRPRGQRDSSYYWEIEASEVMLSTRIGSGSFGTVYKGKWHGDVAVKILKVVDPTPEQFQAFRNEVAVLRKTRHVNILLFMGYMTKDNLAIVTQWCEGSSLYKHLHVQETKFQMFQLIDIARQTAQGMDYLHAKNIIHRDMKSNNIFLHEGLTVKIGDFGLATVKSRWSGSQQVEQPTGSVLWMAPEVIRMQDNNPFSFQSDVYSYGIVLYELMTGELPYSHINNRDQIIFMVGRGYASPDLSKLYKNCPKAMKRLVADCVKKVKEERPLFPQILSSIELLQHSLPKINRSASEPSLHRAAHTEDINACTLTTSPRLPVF
Mitogen-activated protein kinase kinase kinase 11 (Homo sapiens), sequence (Q16584 whole entry, looked up): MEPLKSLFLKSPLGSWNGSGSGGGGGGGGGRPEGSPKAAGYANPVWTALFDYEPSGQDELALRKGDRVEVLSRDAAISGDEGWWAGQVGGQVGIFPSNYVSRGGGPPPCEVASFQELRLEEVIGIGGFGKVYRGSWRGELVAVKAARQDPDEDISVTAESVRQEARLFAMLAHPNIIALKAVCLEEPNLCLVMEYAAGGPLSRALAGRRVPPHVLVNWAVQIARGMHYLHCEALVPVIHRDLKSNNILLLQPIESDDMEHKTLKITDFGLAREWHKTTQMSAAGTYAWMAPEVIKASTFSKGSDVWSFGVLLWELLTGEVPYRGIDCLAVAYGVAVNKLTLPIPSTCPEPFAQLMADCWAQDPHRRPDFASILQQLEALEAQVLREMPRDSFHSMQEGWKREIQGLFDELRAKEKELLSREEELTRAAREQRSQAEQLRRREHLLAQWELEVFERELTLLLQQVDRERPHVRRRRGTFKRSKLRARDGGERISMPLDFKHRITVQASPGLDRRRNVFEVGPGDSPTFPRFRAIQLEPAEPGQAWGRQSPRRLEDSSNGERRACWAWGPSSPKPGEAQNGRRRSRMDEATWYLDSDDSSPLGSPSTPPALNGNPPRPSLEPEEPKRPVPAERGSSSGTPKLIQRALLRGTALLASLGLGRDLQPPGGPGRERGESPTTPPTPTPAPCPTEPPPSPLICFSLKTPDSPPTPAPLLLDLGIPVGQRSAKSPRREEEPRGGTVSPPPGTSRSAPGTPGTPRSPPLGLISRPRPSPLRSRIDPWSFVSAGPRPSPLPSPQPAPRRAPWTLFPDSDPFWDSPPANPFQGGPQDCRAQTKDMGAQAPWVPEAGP

As to `CCN1CCN(Cc2ccc(NC(=O)c3ccc(C)c(/C=C/c4cnc5[nH]ccc5c4OC)c3)cc2C(F)(F)F)CC1`, the inhibition came to 74% in experiment [1]; 23% in experiment [2]; 84% in experiment [4]; 81% in [5]; 27.6% in experiment [6]. This compound also gave a residual activity in experiment [3] of 4.9%.

As to `CCN1CCN(Cc2ccc(NC(=O)c3ccc(C)c(Oc4ccnc5[nH]ccc45)c3)cc2C(F)(F)F)CC1`, the inhibition stood at 83.8% in [7] and 25.3% in experiment [12]. Also, the inhibition result in experiment [8], in [9], in experiment [10], in experiment [11], in experiment [13] and in experiment [14] was “inactive” each time.

Regarding `CNc1cc(Oc2cc(C(=O)Nc3cc(N4CCN(C)CC4)cc(C(F)(F)F)c3)ccc2C)ncn1`, in experiment [15], the inhibition was found to be 0.6%.

(Values after ChEMBL document CHEMBL5696442, “Discovery of type II inhibitors of TGFβ-activated kinase 1 (TAK1) and mitogen-activated protein kinase kinase kinase kinase 2 (MAP4K2)” (J Med Chem, 2015).)
